In brackets after ≈: the same amount, converted by molar mass.
Key:
[1] = test system: Moraxella catarrhalis; test: Antimicrobial activity against drug-susceptible Moraxella catarrhalis 2 after 20 hrs by agar dilution method; format: functional
Outline: (§1)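 Streptococci, H. influenzae and M. catarrhalis were precultured on blood agar plates. Suspensions of about 10⁶ CFU/ml were inoculated onto sensitivity disk agar supplemented with 5% horse blood and incubated at 37 °C for 20 h. MIC was read as the lowest drug concentration with no visible growth.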

[2] = test system: Haemophilus influenzae; test: Antimicrobial activity against drug-susceptible Haemophilus influenzae 3 after 20 hrs by agar dilution method; format: functional; outline: as §1
[3] = test system: Moraxella catarrhalis; test: Antimicrobial activity against drug-susceptible Moraxella catarrhalis 1 after 20 hrs by agar dilution method; format: functional; outline: as §1
[4] = test system: Staphylococcus aureus; test: Antimicrobial activity against drug-susceptible Staphylococcus aureus 2 after 20 hrs by agar dilution method; format: functional
Outline: (§2)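 Agar dilution MIC. S. aureus seed culture was grown in sensitivity test broth. Cell suspension (about 10⁶ CFU/ml) was inoculated onto sensitivity disk agar with 5% horse blood and incubated at 37 °C for 20 h. MIC was the lowest drug concentration that prevented visible growth.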

[5] = test system: Streptococcus pneumoniae; test: Antimicrobial activity against drug-susceptible Streptococcus pneumoniae 2 after 20 hrs by agar dilution method; format: functional; outline: as §1
[6] = test system: Staphylococcus aureus; test: Antimicrobial activity against Staphylococcus aureus 6 expressing inducible ermC after 20 hrs by agar dilution method
[7] = test system: Streptococcus pyogenes; test: Antimicrobial activity against Streptococcus pyogenes 2 constitutively expressing ermB after 20 hrs by agar dilution method; format: functional; outline: as §1
[8] = test system: Streptococcus pneumoniae; test: Antimicrobial activity against Streptococcus pneumoniae 10 expressing mefA after 20 hrs by agar dilution method; format: functional; outline: as §1
[9] = test system: Streptococcus pneumoniae; test: Antimicrobial activity against Streptococcus pneumoniae 4 constitutively expressing ermB after 20 hrs by agar dilution method; format: functional; settings: Streptococcus pneumoniae, 20 h; read-out: MIC; outline: as §1
[10] = test system: Streptococcus pneumoniae; test: Antimicrobial activity against Streptococcus pneumoniae 6 constitutively expressing ermB after 20 hrs by agar dilution method; format: functional; settings: Streptococcus pneumoniae, 20 h; read-out: MIC; outline: as §1
[11] = test system: Haemophilus influenzae; test: Antimicrobial activity against drug-susceptible Haemophilus influenzae 4 after 20 hrs by agar dilution method; format: functional; outline: as §1
[12] = test system: Streptococcus pneumoniae; test: Antimicrobial activity against Streptococcus pneumoniae 7 expressing inducible ermB after 20 hrs by agar dilution method; format: functional; outline: as §1
[13] = test system: Haemophilus influenzae; test: Antimicrobial activity against drug-susceptible Haemophilus influenzae 2 after 20 hrs by agar dilution method; format: functional; outline: as §1
[14] = test system: Haemophilus influenzae; test: Antimicrobial activity against drug-susceptible Haemophilus influenzae 1 after 20 hrs by agar dilution method; format: functional; outline: as §1
[15] = test system: Streptococcus pneumoniae; test: Antimicrobial activity against Streptococcus pneumoniae 5 constitutively expressing ermB/mefA after 20 hrs by agar dilution method; format: functional; settings: Streptococcus pneumoniae, 20 h; read-out: MIC; outline: as §1
[16] = test system: Streptococcus pyogenes; test: Antimicrobial activity against Streptococcus pyogenes 3 expressing mefA after 20 hrs by agar dilution method; format: functional; outline: as §1
[17] = test system: Staphylococcus aureus; test: Antimicrobial activity against Staphylococcus aureus 4 constitutively expressing ermA after 20 hrs by agar dilution method; format: functional; outline: as §2
[18] = test system: Streptococcus pneumoniae; test: Antimicrobial activity against Streptococcus pneumoniae 9 expressing mefA after 20 hrs by agar dilution method; format: functional; outline: as §1
[19] = test system: Staphylococcus aureus; test: Antimicrobial activity against drug-susceptible Staphylococcus aureus 209P JC-1 after 20 hrs by agar dilution method; format: functional; outline: as §2
[20] = test system: Staphylococcus aureus; test: Antimicrobial activity against drug-susceptible Staphylococcus aureus 3 after 20 hrs by agar dilution method; format: functional; outline: as §2
[21] = test system: Streptococcus pneumoniae; test: Antimicrobial activity against Streptococcus pneumoniae 8 expressing inducible ermB after 20 hrs by agar dilution method; format: functional; outline: as §1
[22] = test system: Streptococcus pneumoniae; test: Antimicrobial activity against drug-susceptible Streptococcus pneumoniae DP1 Type1 after 20 hrs by agar dilution method; format: functional; outline: as §1
[23] = test system: Staphylococcus aureus; test: Antimicrobial activity against Staphylococcus aureus 5 expressing inducible ermB after 20 hrs by agar dilution method; format: functional; outline: as §2
[24] = test system: Streptococcus pyogenes; test: Antimicrobial activity against drug-susceptible Streptococcus pyogenes 1 after 20 hrs by agar dilution method; format: functional; outline: as §1
[25] = test system: Streptococcus pneumoniae; test: Antimicrobial activity against drug-susceptible Streptococcus pneumoniae 3 after 20 hrs by agar dilution method; format: functional; outline: as §1
[26] = Haemophilus influenzae, 20 h, read-out: MIC
[27] = Streptococcus pneumoniae, 20 h, read-out: MIC
[28] = Streptococcus pyogenes, 20 h, read-out: MIC

| SMILES | MIC [3] [µg/mL] | MIC [4] [µg/mL] | MIC [6] [µg/mL] | MIC [7] [µg/mL] | MIC [9] [µg/mL] | MIC [10] [µg/mL] | MIC [12] [µg/mL] | MIC [14, 26] [µg/mL] | MIC [15] [µg/mL] | MIC [17] [µg/mL] | MIC [19] [µg/mL] | MIC [21] [µg/mL] | MIC [22] [µg/mL] | MIC [23] [µg/mL] | MIC [25] [µg/mL] | MIC [1] [µg/mL] | MIC [2] [µg/mL] | MIC [5] [µg/mL] | MIC [8] [µg/mL] | MIC [11] [µg/mL] | further results |
| --- | --- | --- | --- | --- | --- | --- | --- | --- | --- | --- | --- | --- | --- | --- | --- | --- | --- | --- | --- | --- | --- |
| CCOC(=O)[C@H]1[C@H](C)O[C@@H](O[C@H]2[C@H](N(C)C)[C@@H](O)[C@H](O[C@H]3[C@@H](CC=O)C[C@@H](C)[C@@H](O)CN(C)CCC(/C=C/Cc4ccnc5ccccc45)NC(=O)C[C@@H](OC(=O)CC)[C@@H]3OC)O[C@@H]2C)C[C@@]1(C)O (mixture of isomers) | 1 | 1 | 0.5 | > 128 | > 128 | > 128 | 8 | 32 | > 128 | > 128 | 0.5 | 8 | 0.03 | 0.5 | 0.06 |  |  |  |  |  | MIC ([1]; Moraxella catarrhalis, 20 h, read-out: MIC): 2 µg/mL; MIC [2, 26]: 8 µg/mL; MIC [5, 27]: 0.13 µg/mL; MIC [8, 27]: 0.13 µg/mL; MIC [11, 26]: 8 µg/mL; MIC [13, 26]: 1 µg/mL; MIC [16, 28]: 1 µg/mL; MIC [18, 27]: 0.13 µg/mL; MIC ([20]; Staphylococcus aureus, 20 h, read-out: MIC): 0.5 µg/mL; MIC [24, 28]: 0.25 µg/mL |
| CCOC(=O)[C@H]1[C@H](C)O[C@@H](O[C@H]2[C@H](N(C)C)[C@@H](O)[C@H](O[C@H]3[C@@H](CC=O)C[C@@H](C)[C@@H](O)CN(C)CCC(/C=C/Cc4ccnc5ccccc45)NC(=O)C[C@@H](OC(=O)CC)[C@@H]3OC)O[C@@H]2C)C[C@@]1(C)O (stereo in doubt) | 4 (≈ 4.12 µM) | 4 (≈ 4.12 µM) | 2 (≈ 2.06 µM) |  |  |  | 64 (≈ 65.9 µM) |  |  |  | 2 (≈ 2.06 µM) | 64 (≈ 65.9 µM) | 0.13 (≈ 0.134 µM) | 2 (≈ 2.06 µM) | 0.25 (≈ 0.257 µM) | 4 (≈ 4.12 µM) | 8 (≈ 8.24 µM) | 0.25 (≈ 0.257 µM) | 0.25 (≈ 0.257 µM) | 16 (≈ 16.5 µM) | MIC [13]: 1 µg/mL (≈ 1.03 µM); MIC [14]: 32 µg/mL (≈ 32.9 µM); MIC [16]: 2 µg/mL (≈ 2.06 µM); MIC [18]: 0.25 µg/mL (≈ 0.257 µM); MIC [20]: 1 µg/mL (≈ 1.03 µM); MIC [24]: 0.5 µg/mL (≈ 0.515 µM) |
| CCOC(=O)[C@H]1[C@H](C)O[C@@H](O[C@H]2[C@H](N(C)C)[C@@H](O)[C@H](O[C@H]3[C@@H](CC=O)C[C@@H](C)[C@@H](O)CN(C)CC(/C=C\Cc4ccnc5ccccc45)CCOC(=O)C[C@@H](OC(=O)CC)[C@@H]3OC)O[C@@H]2C)C[C@@]1(C)O (stereo in doubt; form 1) | 2 (≈ 2.03 µM) | 1 (≈ 1.01 µM) | 0.5 (≈ 0.507 µM) | > 128 | > 128 | > 128 | 8 (≈ 8.11 µM) | 64 (≈ 64.9 µM) | > 128 | > 128 | 0.25 (≈ 0.253 µM) | 8 (≈ 8.11 µM) | 0.03 (≈ 0.0304 µM) | 0.25 (≈ 0.253 µM) | 0.06 (≈ 0.0608 µM) | 2 (≈ 2.03 µM) | 16 (≈ 16.2 µM) | 0.06 (≈ 0.0608 µM) | 0.06 (≈ 0.0608 µM) | 16 (≈ 16.2 µM) | MIC [16]: 0.5 µg/mL (≈ 0.507 µM); MIC [18]: 0.06 µg/mL (≈ 0.0608 µM); MIC [20]: 0.25 µg/mL (≈ 0.253 µM); MIC [24]: 0.13 µg/mL (≈ 0.132 µM) |

From ChEMBL document CHEMBL1151705, “Novel azalides derived from 16-membered macrolides. Part II: Isolation of the linear 9-formylcarboxylic acid and its sequential macrocyclization with an amino alcohol or an azidoamine” (2008)
